Only some compounds are listed: those with a hit (about 3.7% of all), similar ones and a draw of the others.
Kir21 inh – inhibitors of mouse Kir2.1 inward-rectifier potassium channel; P35561; HEK293-Kir2.1, FluxOR thallium flux fluorescence; stronger effect = lower value; B-score at 10 µM; 310,000 compounds, 0.85% hits; AID 1672;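 active = fluorescence ratio B-score at or below minus 3 SD of library scores, with starting-brightness B-score within 2 SD, cut at about -4.2 in these data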;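 also: channel flux triggered by added potassium and thallium sulfate stimulus; B-score of peak minus minimum fluorescence over baseline after thallium stimulus; more negative B-score means stronger Kir2.1 block with less thallium influx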
KCNK3 inh – human KCNK3 channel inhibition, primary screen; O14649; CHO-KCNK3 thallium flux, FluxOR fluorescence; stronger effect = lower value; B-score at 10 µM; 340,000 compounds, 0.84% hits; AID 602410;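 active = B-score under library mean minus 4 SD, starting fluorescence ratio at most library mean plus 5 SD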;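 also: more negative B-score means stronger inhibition of thallium flux through KCNK3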
KCNK9 block – inhibitors of human KCNK9 two-pore domain potassium channel | HEK293 KCNK9, FluxOR thallium flux fluorescence; stronger effect = lower value | 310,000 compounds, 1.2% hits | B-score at 10 µM | AID 488922 | Q9NPC2;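 active = ratio B-score over 3 SD below the library mean, with starting fluorescence within 5 SD of its mean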;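 also: negative B-score means less thallium flux so channel inhibition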
KCNQ1 act – potentiators or activators of human KCNQ1 potassium channel. 310,000 compounds, 0.35% hits. AID 2648. CHO-K1 KCNQ1, thallium flux FluxOR fluorescence; stronger effect = higher value. B-score at 10 µM;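 active = fluorescence ratio B-score, a plate-corrected score, at least three library SD, with initial intensity B-score within 5 SD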
Target sequence (P51787 whole entry, looked up): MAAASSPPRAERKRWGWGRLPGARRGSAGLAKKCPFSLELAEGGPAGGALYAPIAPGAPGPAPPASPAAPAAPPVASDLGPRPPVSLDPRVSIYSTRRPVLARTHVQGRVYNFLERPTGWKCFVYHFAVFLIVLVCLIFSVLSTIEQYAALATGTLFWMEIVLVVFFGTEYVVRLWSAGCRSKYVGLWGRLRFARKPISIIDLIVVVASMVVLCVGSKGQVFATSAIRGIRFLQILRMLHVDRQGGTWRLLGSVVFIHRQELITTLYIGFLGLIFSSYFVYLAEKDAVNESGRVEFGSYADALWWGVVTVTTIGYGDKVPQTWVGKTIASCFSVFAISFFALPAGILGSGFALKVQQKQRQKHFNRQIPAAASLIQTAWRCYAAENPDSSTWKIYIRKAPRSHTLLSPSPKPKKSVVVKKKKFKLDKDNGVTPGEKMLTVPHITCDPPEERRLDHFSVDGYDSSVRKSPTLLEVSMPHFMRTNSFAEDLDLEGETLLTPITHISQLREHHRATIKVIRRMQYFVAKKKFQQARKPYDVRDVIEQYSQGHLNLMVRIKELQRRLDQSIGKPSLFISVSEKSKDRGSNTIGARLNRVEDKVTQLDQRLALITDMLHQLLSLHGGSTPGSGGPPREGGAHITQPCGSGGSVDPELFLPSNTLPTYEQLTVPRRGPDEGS
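System: Stable KCNQ1 CHO-K1 line | Incubation: 90 min dye loading and 20 min compound exposure, both at room temperature | Measure: Ratio B score | Medium: Assay buffer for compound exposure, DMSO matched across wells | Compound dosing: Single-concentration screen | Probe or stimulus: K+/Tl+ depolarizing stimulus | Measured by: Kinetic FluxOR fluorescence, 10 s baseline plus 110 s post-stimulus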
KCNQ1 inh – human KCNQ1 channel inhibition. P51787. CHO-K1 KCNQ1, FluxOR thallium flux fluorescence; stronger effect = higher value. B-score at 10 µM. 310,000 compounds, 1.3% hits. AID 2642;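 active = compounds whose thallium flux B-score, printed positive for inhibition, exceeds three library SD while starting fluorescence stays within three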;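 also: channel opened by potassium depolarization with thallium stimulus after 20 min compound exposure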
hERG protect – compounds protecting human hERG from proarrhythmic drug block | Q12809 | CHO-hERG, FluxOR thallium flux, dofetilide IC70 present | activation (rescue from dofetilide block), less the hit threshold, % at 10 µM | 310,000 compounds, 0.51% hits;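 active = activation above the mean of controls blocked by dofetilide plus 5 SD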;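 also: thallium influx through hERG after potassium depolarization seen as dye fluorescence rise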
* hit, by the source's call; i = inactive; x = no result shown.

SMILES | Kir21 inh | KCNK3 inh | KCNK9 block | KCNQ1 act | KCNQ1 inh | hERG protect
Cc1ccc(C)c2c1cc(C)c1nnc(SCC(=O)c3cccs3)n12 | -7.5* | i | i | i | i | -8
N#Cc1c(/N=C/c2cccs2)sc2c1CCCCC2 | 0.8 | i | i | i | 6* | -17
CCC(C)(C)N(C(=O)CCC(=O)Nc1cc(C)on1)C(C(=O)NC(C)(C)C)c1ccc(OC)cc1 (stereo unspecified) | 0.58 | i | i | i | i | -7
COc1ccc(C(C[N+](=O)[O-])c2c(C)[nH]n(-c3ccccc3)c2=O)cc1 (stereo unspecified) | -8.7* | i | i | i | 7* | -17
Cc1ccc(OCC(=O)NC(=S)Nc2ccc(Br)cn2)cc1 | -0.78 | i | i | 9* | i | 12*
COc1cccc(C(=O)NCCS(=O)(=O)N2CCN(C(=O)c3ccco3)CC2)c1 | -0.05 | i | i | i | i | -6
COc1ccc2c(c1)c(/C=C/c1cc[n+](C)cc1)cn2C | -7.6 | i | -8* | i | i | -25
Cc1cc(=O)n2nc(N3CCCC(C(=O)Nc4ccc(C)c(C)c4)C3)sc2n1 (stereo unspecified) | -0.4 | i | i | i | i | -8
Cc1csc(SCC(=O)NCc2ccccc2)n1 | 0.57 | i | i | i | i | -10
CCOCc1c(C(=O)NCC(c2ccco2)N2CCCC2)oc2ccccc12 (stereo unspecified) | x | i | x | x | x | x
Cc1ccsc1/C=N/NC(=O)c1ccccn1 | 0.58 | i | i | i | i | 4.7*
Cc1ccc(NC(=O)CSc2ccccc2NC(=O)c2ccccc2)cc1Cl | -0.33 | i | i | i | i | -5
COc1ccc(NC(=O)CCN(c2ccc(OC)cc2)S(=O)(=O)c2ccc(C)c(C)c2)cc1 | x | i | x | x | x | x
N#Cc1ccsc1NC(=O)COC(=O)C1=NNC(=O)CC1 | x | i | x | x | x | x
COc1ccc(NC(=S)N(CCN2CCOCC2)Cc2cc3cc4c(cc3[nH]c2=O)OCCO4)cc1 | 0.64 | i | i | i | i | -14
Cc1ccc(S(=O)(=O)NCc2ccc(C(=O)N3CCN(Cc4ccccc4)CC3)cc2)cc1 | 0.17 | -9.3* | i | i | i | -4
CC1(C)Cc2c(sc3c2c(=N)n(Cc2ccco2)c(=O)n3Cc2ccc(Cl)cc2)CO1 | -0.01 | i | i | i | 8* | -9
COc1ccc(C(=O)NC(=S)NNC(=O)c2cccc(C)c2)cc1 | 1.7 | i | i | 62* | i | -5
O=S(=O)(Cc1ccccc1)NCC1CCCO1 (stereo unspecified) | -1.5 | i | i | i | i | 4.7*
O=C(CCCc1ccccn1)c1ccc(-c2ccccc2)cc1 | x | i | x | x | x | x
O=S(=O)(c1cccc(Cl)c1Cl)N1CCCCC1 | -0.79 | i | i | i | i | -18
Cc1ccc(C(=O)c2cc([N+](=O)[O-])ccc2N2CCCCC2)cc1 | 1.7 | i | -7.4* | i | i | -12
CCN(CC1COc2ccccc2O1)S(=O)(=O)c1ccc(C)cc1 (stereo unspecified) | -4.8* | i | i | i | i | -12
Cc1cc(C)n(-c2nc3ccccc3nc2Nc2ccc3[nH]c(=O)[nH]c3c2)n1 | 1.1 | i | i | i | i | 0
CN(CCC#N)C(=O)COC(=O)c1c2c(nc3ccccc13)/C(=C\c1ccco1)CC2 | x | -8.9* | x | x | x | x
SMILES | Kir21 inh | KCNK3 inh | KCNK9 block | KCNQ1 act | KCNQ1 inh | hERG protect
CCN(CC)S(=O)(=O)c1ccc2[nH]c(=O)cc(C(=O)Nc3cccc(C(C)=O)c3)c2c1 | -0.05 | i | i | i | i | 22*
C=CCNCCCOc1ccc(Cl)cc1C(C)(C)C | -14* | i | i | i | i | -20
S=c1[nH]nc(-c2ccccn2)n1/N=C/c1ccc(-c2ccccc2Br)o1 | -0.79 | i | i | i | i | 14*
CC(C)[N+]1(C)[C@@H]2CC[C@H]1CC(OC(=O)C(CO)c1ccccc1)C2 (stereo partly specified) | -0.11 | i | i | 22* | i | x
CCc1nc2ccccc2c(C(=O)OCC(=O)Nc2cccc(S(=O)(=O)N3CCOCC3)c2)c1C | 0.9 | -9* | i | i | i | -12
Cc1cccc(-c2cc3nc4c(c(NCc5ccco5)n3n2)CCCC4)c1 | 0.57 | i | -7.2* | i | i | -9
COc1ccc(NC(=O)CCNC(=O)c2ccco2)cc1S(=O)(=O)N(C)C | -0.15 | i | i | i | i | -4
O=C(Nc1cccc(-c2nnc(-c3ccccc3)o2)c1)c1ccco1 | 1.1 | i | i | i | i | -4
Cn1c(SCc2ccc(Br)cc2)nnc1-c1ccccn1 | 0.3 | i | i | i | i | -10
COc1ccc(C(=O)NC(C)CCc2ccccc2)cc1 (stereo unspecified) | 1.5 | i | i | i | i | -2
CN(C)CCCNc1nc2sc3c(c2c(=O)n1CCc1ccccc1)CCCCC3 | -5.4* | i | i | i | i | -14
CCOc1ccc(N(C(=O)c2ccc3c(c2)OCO3)C2C=CS(=O)(=O)C2)cc1 (stereo unspecified) | -0.13 | i | i | i | i | -7
Clc1ccc(CN2CCC(c3nc4ccc(Cl)cc4[nH]3)CC2)cc1 | -8* | i | i | i | i | -13
COc1ccc(NC(=O)CN(C)C(=O)CCCSc2nc3ccccc3[nH]2)cc1 | -0.06 | i | i | i | i | -20
CCOC(=O)c1c(-c2ccccc2)oc2ccc(OCC(O)CN(C)C)cc12 (stereo unspecified) | -7.8* | i | i | i | i | -14
Cc1cc(C)c(C(=O)c2ccc(C(=O)N3CCCCC3)cc2)c(C)c1 | 0.21 | i | i | i | i | 14*
Cc1cc(S(=O)(=O)N2CCOCC2)ccc1OCC(=O)NCc1ccccn1 | -0.24 | i | i | i | i | -1
CC(=O)c1ccc(NC(=O)C2CCN(S(=O)(=O)c3cccc4nonc34)CC2)cc1 | 0.25 | i | i | i | i | -10
CCOc1cc(/C=N/n2cnnc2)ccc1OS(=O)(=O)c1ccc(C)cc1 | -5.5* | i | i | i | i | -15
COc1ccc(COC(=O)c2ccc(Br)c(S(=O)(=O)N3CCOCC3)c2)cc1F | -0.34 | i | i | i | i | -17

Screening data: PubChem, Johns Hopkins Ion Channel Center
